According to ChEMBL document CHEMBL2169747, “Synthesis and biological properties of highly sequence-specific-alkylating N-methylpyrrole-N-methylimidazole polyamide conjugates” (J Med Chem, 2012):
Calls of active or inactive are those of the source. The calls are words filed in the database; no cut-off is given here.

What was measured:
A549 [1] = experiment: Downregulation of DYM gene expression in human A549 cells at 100 nM after 12 hrs by microarray analysis relative to control; assay type: functional
How it was run: (§1)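 A549 cells, 4 × 10^5 per 60 mm dish, were exposed to conjugate for 12 h in medium with 0.1% DMSO; vehicle control was 0.1% DMSO. Whole human genome (~25 000 genes) expression was profiled by microarray and expression compared with the control.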

A549 [2] = experiment: Upregulation of CDKN1A gene expression in human A549 cells at 100 nM after 12 hrs by microarray analysis relative to control; assay type: functional
How it was run: (§2)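 4 ×10^5 A549 cells seeded per 60 mm dish and treated 12 h with conjugate (21, 26, 34 or 100 nM) in medium; control medium contained 0.1% DMSO, with conjugates added as 0.1% DMSO solutions. Whole human genome (~25 000 genes) expression profiled by microarray against the DMSO control. A549 culture: RPMI-1640 with 10% heat-inactivated FBS, penicillin/streptomycin, 37 °C, 5% CO2.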

A549 [3] = experiment: Downregulation of FUT8 gene expression in human A549 cells at 100 nM after 12 hrs by microarray analysis relative to control; assay type: functional; how it was run: as §1
A549 [4] = experiment: Downregulation of Q8TC78 gene expression in human A549 cells at 100 nM after 12 hrs by microarray analysis relative to control; assay type: functional
How it was run: (§3)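 A549 cells (RPMI-1640, 10% heat-inactivated FBS, penicillin/streptomycin, 37 °C, 5% CO2) seeded at 4 × 10^5 per 60 mm dish. Exposed 12 h to conjugate at 21, 26, 34 or 100 nM in medium with 0.1% DMSO, against 0.1% DMSO control. Whole-genome (~25 000 genes) expression profiled by microarray.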

A549 [5] = experiment: Upregulation of BTG2 gene expression in human A549 cells at 100 nM after 12 hrs by microarray analysis relative to control; assay type: functional; how it was run: as §3
A549 [6] = experiment: Downregulation of NP_112224.1 gene expression in human A549 cells at 100 nM after 12 hrs by microarray analysis relative to control; assay type: functional; how it was run: as §1
A549 [7] = experiment: Downregulation of NP_056993.2 gene expression in human A549 cells at 100 nM after 12 hrs by microarray analysis relative to control; assay type: functional; how it was run: as §1
A549 [8] = experiment: Upregulation of BBC3 gene expression in human A549 cells at 100 nM after 12 hrs by microarray analysis relative to control; assay type: functional; how it was run: as §3
A549 [9] = experiment: Downregulation of RPS6KC1 gene expression in human A549 cells at 100 nM after 12 hrs by microarray analysis relative to control; assay type: functional; how it was run: as §3
A549 [10] = experiment: Downregulation of NCOA1 gene expression in human A549 cells at 100 nM after 12 hrs by microarray analysis relative to control; assay type: functional; how it was run: as §1
A549 [11] = experiment: Upregulation of U124 gene expression in human A549 cells at 100 nM after 12 hrs by microarray analysis relative to control; assay type: functional; how it was run: as §2
A549 [12] = experiment: Downregulation of PTPRK gene expression in human A549 cells at 100 nM after 12 hrs by microarray analysis relative to control; assay type: functional; how it was run: as §3
A549 [13] = experiment: Downregulation of SUPT3H gene expression in human A549 cells at 100 nM after 12 hrs by microarray analysis relative to control; assay type: functional; how it was run: as §3
K562 = experiment: Cytotoxicity against human K562 cells assessed as cell growth inhibition after 48 hrs by microplate reader analysis; assay type: functional, cell-based; conditions: K562, 48 h
How it was run: (§4)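 Medium was RPMI-1640 for EBC-1, A549 and DU145, and DMEM for PC-3, SK-N-SH and K562. Both media had 10% heat-inactivated FBS plus penicillin/streptomycin; cells were kept at 37 °C, 5% CO2. Cells were seeded at 5000/well and given compound from DMSO stock (final 0.1% DMSO) for 48 h. Viability was read by WST-8 colorimetry, absorbance at 450 and 600 nm, and IC50 determined.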

A549 [14] = experiment: Upregulation of NPPC gene expression in human A549 cells at 100 nM after 12 hrs by microarray analysis relative to control; assay type: functional; how it was run: as §2
A549 [15] = experiment: Downregulation of XRCC4 gene expression in human A549 cells at 100 nM after 12 hrs by microarray analysis relative to control; assay type: functional; how it was run: as §3
DU-145 = experiment: Cytotoxicity against human DU145 cells assessed as cell growth inhibition after 48 hrs by microplate reader analysis; assay type: functional, cell-based; conditions: DU-145, 48 h; how it was run: as §4
A549 [16] = experiment: Downregulation of NP_653244.1 gene expression in human A549 cells at 100 nM after 12 hrs by microarray analysis relative to control; assay type: functional; how it was run: as §3
[17] = Cytotoxicity against human EBC1 cells assessed as cell growth inhibition after 48 hrs by microplate reader analysis; assay type: functional, cell-based; conditions: EBC-1, 48 h; how it was run: as §4
A549 [18] = experiment: Downregulation of UVRAG gene expression in human A549 cells at 100 nM after 12 hrs by microarray analysis relative to control; assay type: functional; how it was run: as §3
A549 [19] = experiment: Upregulation of GADD45A gene expression in human A549 cells at 100 nM after 12 hrs by microarray analysis relative to control; assay type: functional; how it was run: as §2
A549 [20] = experiment: Cytotoxicity against human A549 cells assessed as cell growth inhibition after 48 hrs by microplate reader analysis; assay type: functional, cell-based; conditions: A549, 48 h; how it was run: as §4
PC-3 = experiment: Cytotoxicity against human PC3 cells assessed as cell growth inhibition after 48 hrs by microplate reader analysis; assay type: functional, cell-based; conditions: PC-3, 48 h; how it was run: as §4
SK-N-SH = experiment: Cytotoxicity against human SK-N-SH cells assessed as cell growth inhibition after 48 hrs by microplate reader analysis; assay type: functional, cell-based; how it was run: as §4
A549 [21] = experiment: Downregulation of TCF12 gene expression in human A549 cells at 100 nM after 12 hrs by microarray analysis relative to control; assay type: functional; how it was run: as §3
A549 [22] = experiment: Upregulation of RRAD gene expression in human A549 cells at 100 nM after 12 hrs by microarray analysis relative to control; assay type: functional; how it was run: as §2
A549 [23] = experiment: Upregulation of FDXR gene expression in human A549 cells at 100 nM after 12 hrs by microarray analysis relative to control; assay type: functional; how it was run: as §2
A549 [24] = experiment: Upregulation of HES2 gene expression in human A549 cells at 100 nM after 12 hrs by microarray analysis relative to control; assay type: functional; how it was run: as §2
A549 [25] = experiment: Downregulation of PDE7B gene expression in human A549 cells at 100 nM after 12 hrs by microarray analysis relative to control; assay type: functional; how it was run: as §3
A549 [26] = experiment: Downregulation of FAF1 gene expression in human A549 cells at 100 nM after 12 hrs by microarray analysis relative to control; assay type: functional; how it was run: as §1
A549 [27] = experiment: Downregulation of ELP4 gene expression in human A549 cells at 100 nM after 12 hrs by microarray analysis relative to control; assay type: functional; how it was run: as §1
A549 [28] = experiment: Downregulation of GULP1 gene expression in human A549 cells at 100 nM after 12 hrs by microarray analysis relative to control; assay type: functional; how it was run: as §1
Nucleic Acid = experiment: Induction of 208-bp PCR fragment DNA cleavage at 10 to 200 nM after 12 h by PAGE analysis
A549 [29] = experiment: Downregulation of SEMA3A gene expression in human A549 cells at 100 nM after 12 hrs by microarray analysis relative to control; assay type: functional; how it was run: as §3
A549 [30] = experiment: Downregulation of NP_060504.1 gene expression in human A549 cells at 100 nM after 12 hrs by microarray analysis relative to control; assay type: functional; how it was run: as §1
A549 [31] = experiment: Upregulation of MDM2 gene expression in human A549 cells at 100 nM after 12 hrs by microarray analysis relative to control; assay type: functional; how it was run: as §2
A549 [32] = experiment: Downregulation of EFA6R gene expression in human A549 cells at 100 nM after 12 hrs by microarray analysis relative to control; assay type: functional; how it was run: as §1

CC(=O)Nc1cn(C)c(C(=O)Nc2cn(C)c(C(=O)Nc3cc(C(=O)NCCC(=O)Nc4cc(C(=O)NCCCC(=O)Nc5cn(C)c(C(=O)NCCC(=O)Nc6cc(C(=O)Nc7ccc8[nH]c(C(=O)N9CC(CCl)c%10c9cc(O)c9ccccc%109)cc8c7)n(C)c6)n5)n(C)c4)n(C)c3)n2)n1 (racemic)
fold change (FC) (A549 [1]): 0.08 | fold change (FC) (A549 [2]): 9 | fold change (FC) (A549 [3]): 0.035 | fold change (FC) (A549 [4]): 0.056 | fold change (FC) (A549 [5]): 13 | fold change (FC) (A549 [6]): 0.058 | fold change (FC) (A549 [7]): 0.076 | fold change (FC) (A549 [8]): 10.7 | fold change (FC) (A549 [9]): 0.038 | fold change (FC) (A549 [10]): 0.068 | fold change (FC) (A549 [11]): 10.3 | fold change (FC) (A549 [12]): 0.026 | fold change (FC) (A549 [13]): 0.052 | IC50 (K562): 15.5 nM | fold change (FC) (A549 [14]): 10.5 | fold change (FC) (A549 [15]): 0.067 | IC50 (DU-145): 11.2 nM | fold change (FC) (A549 [16]): 0.061 | IC50 [17]: 550 nM | fold change (FC) (A549 [18]): 0.066 | fold change (FC) (A549 [19]): 8.3 | IC50 (A549 [20]): 100 nM | IC50 (PC-3): 29.5 nM | IC50 (SK-N-SH): 129 nM | fold change (FC) (A549 [21]): 0.074 | fold change (FC) (A549 [22]): 11.2 | fold change (FC) (A549 [23]): 8.2 | fold change (FC) (A549 [24]): 19.2 | fold change (FC) (A549 [25]): 0.064 | fold change (FC) (A549 [26]): 0.071 | fold change (FC) (A549 [27]): 0.045 | fold change (FC) (A549 [28]): 0.062 | Activity (Nucleic Acid): Active | fold change (FC) (A549 [29]): 0.063 | fold change (FC) (A549 [30]): 0.068 | fold change (FC) (A549 [31]): 15.6 | fold change (FC) (A549 [32]): 0.058
